Results: ChEMBL document CHEMBL3797058, “Sorazolons, Carbazole Alkaloids from Sorangium cellulosum Strain Soce375” (J Nat Prod, 2016)
Values after ≈ are worked out from the molar mass of the structure shown. Active and inactive are the calls of the source. The rule behind the calls is not given here.

Experiments:
[1] = tested on: Escherichia coli; assay: Antimicrobial activity against Escherichia coli DSM 1116 by serial dilution method; assay type: functional, organism-based
Outline: (§1)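 MIC by serial dilution (150 μL) in 96-well tissue-culture plates; 20 μL aliquots of compound at 1 mg/mL tested; methanol as negative control.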

[2] = tested on: Micrococcus luteus; assay: Antimicrobial activity against Micrococcus luteus DSM 1790 by serial dilution method; assay type: functional; outline: as §1
[3] = tested on: Escherichia coli; assay: Antimicrobial activity against Escherichia coli TolC by serial dilution method; assay type: functional; outline: as §1
[4] = tested on: Bacillus subtilis; assay: Antimicrobial activity against Bacillus subtilis DSM 10 by serial dilution method; assay type: functional; outline: as §1
[5] = tested on: Candida albicans; assay: Antimicrobial activity against Candida albicans DSM 1665 by serial dilution method; assay type: functional, organism-based; outline: as §1
[6] = tested on: Wickerhamomyces anomalus; assay: Antimicrobial activity against Wickerhamomyces anomalus DSM 6766 by serial dilution method; assay type: functional, organism-based; outline: as §1
[7] = tested on: Mycolicibacterium smegmatis; assay: Antimicrobial activity against Mycobacterium smegmatis ATCC 700084 by serial dilution method; assay type: functional, organism-based; outline: as §1
[8] = tested on: Staphylococcus aureus; assay: Antimicrobial activity against Staphylococcus aureus Newman by serial dilution method; assay type: functional; outline: as §1
[9] = tested on: L929; assay: Cytotoxicity against mouse L929 cells; assay type: cell-based
Outline: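 Mouse fibroblast L929 cells exposed to 3.0 μL of each compound; MIC determined by serial dilution (60 μL) in 96-well tissue-culture plates.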

[10] = tested on: Mucor hiemalis; assay: Antimicrobial activity against Mucor hiemalis DSM 2656 by serial dilution method; assay type: functional; outline: as §1
[11] = tested on: Pseudomonas aeruginosa; assay: Antimicrobial activity against Pseudomonas aeruginosa PA14 by serial dilution method; assay type: functional; outline: as §1
[12] = Mus musculus, L929, read-out: IC50

Row | MIC [1] | MIC [2] | MIC [3] | MIC [4] | MIC [5] | MIC [6] | MIC [7] | MIC [8] | MIC [10] | MIC [11] | SMILES | IC50 ([9]; l929) | IC50 [9, 12]
1 | inactive | inactive | inactive | inactive | inactive | inactive | inactive | inactive | inactive | inactive | C=C1c2[nH]c3ccccc3c2C[C@@H](O)[C@@]1(C)O | Not Active | –
2 | inactive | 33.3 µg/mL (≈ 158 µM) | 67 µg/mL (≈ 317 µM) | 16.6 µg/mL (≈ 78.6 µM) | inactive | inactive | inactive | 33.3 µg/mL (≈ 158 µM) | inactive | inactive | Cc1c(O)cc2c([nH]c3ccccc32)c1C | – | 85.2 µM
3 | inactive | inactive | inactive | inactive | inactive | inactive | inactive | inactive | inactive | inactive | C[C@@]1(O)C(=O)Cc2c([nH]c3ccccc23)[C@@]1(C)O | Not Active | –
4 | inactive | inactive | inactive | inactive | inactive | inactive | inactive | inactive | inactive | inactive | C[C@@]1(O)C(=O)C(=O)c2c([nH]c3ccccc23)[C@@]1(C)O | Not Active | –

Second part, the molecule before the results:

Row | SMILES | MIC [1] | MIC [2] | MIC [3] | MIC [4] | MIC [5] | MIC [6] | MIC [7] | MIC [8] | MIC [10] | MIC [11] | IC50 ([9]; l929) | IC50 [9, 12]
5 | CO[C@]1(C)c2[nH]c3ccccc3c2C(=O)C(=O)[C@@]1(C)O | inactive | 16.6 µg/mL (≈ 60.7 µM) | inactive | 8.3 µg/mL (≈ 30.4 µM) | inactive | inactive | inactive | 16.6 µg/mL (≈ 60.7 µM) | inactive | inactive | – | 76.8 µM
6 | CO[C@]1(C)c2[nH]c3ccccc3c2CC(=O)[C@@]1(C)O | inactive | inactive | inactive | inactive | inactive | inactive | inactive | inactive | inactive | inactive | Not Active | –
7 | Cc1ccc2c([nH]c3ccccc32)c1C=O | inactive | inactive | inactive | inactive | inactive | inactive | inactive | inactive | inactive | inactive | Not Active | –
8 | Cc1c(O)c(-c2c(O)c(C)c(C)c3[nH]c4ccccc4c23)c2c([nH]c3ccccc32)c1C | inactive | 16.6 µg/mL (≈ 39.5 µM) | 33.3 µg/mL (≈ 79.2 µM) | 16.6 µg/mL (≈ 39.5 µM) | inactive | inactive | inactive | 16.6 µg/mL (≈ 39.5 µM) | 67 µg/mL (≈ 159 µM) | inactive | – | 4.99 µM
9 | C[C@@]1(O)C(=O)[C@H]([C@H]2C(=O)[C@@](C)(O)[C@](C)(O)c3[nH]c4ccccc4c32)c2c([nH]c3ccccc23)[C@@]1(C)O | inactive | inactive | inactive | inactive | inactive | inactive | inactive | inactive | inactive | inactive | Not Active | –
